In ChEMBL document CHEMBL1250461, “Synthesis, binding and bioactivity of gamma-methylene gamma-lactam ecdysone receptor ligands: advantages of QSAR models for flexible receptors” (Bioorg Med Chem, 2010):
Converted amounts (≈) assume the structure as drawn.

What was measured:
Ecdysone receptor = target: T1, Ecdysone receptor (Lucilia cuprina, UniProt O18531); assay: Binding affinity to Lucilia cuprina recombinant ecdysone receptor ligand binding domain after 3 hrs by fluorescence polarization assay
T1 sequence (O18531 whole entry): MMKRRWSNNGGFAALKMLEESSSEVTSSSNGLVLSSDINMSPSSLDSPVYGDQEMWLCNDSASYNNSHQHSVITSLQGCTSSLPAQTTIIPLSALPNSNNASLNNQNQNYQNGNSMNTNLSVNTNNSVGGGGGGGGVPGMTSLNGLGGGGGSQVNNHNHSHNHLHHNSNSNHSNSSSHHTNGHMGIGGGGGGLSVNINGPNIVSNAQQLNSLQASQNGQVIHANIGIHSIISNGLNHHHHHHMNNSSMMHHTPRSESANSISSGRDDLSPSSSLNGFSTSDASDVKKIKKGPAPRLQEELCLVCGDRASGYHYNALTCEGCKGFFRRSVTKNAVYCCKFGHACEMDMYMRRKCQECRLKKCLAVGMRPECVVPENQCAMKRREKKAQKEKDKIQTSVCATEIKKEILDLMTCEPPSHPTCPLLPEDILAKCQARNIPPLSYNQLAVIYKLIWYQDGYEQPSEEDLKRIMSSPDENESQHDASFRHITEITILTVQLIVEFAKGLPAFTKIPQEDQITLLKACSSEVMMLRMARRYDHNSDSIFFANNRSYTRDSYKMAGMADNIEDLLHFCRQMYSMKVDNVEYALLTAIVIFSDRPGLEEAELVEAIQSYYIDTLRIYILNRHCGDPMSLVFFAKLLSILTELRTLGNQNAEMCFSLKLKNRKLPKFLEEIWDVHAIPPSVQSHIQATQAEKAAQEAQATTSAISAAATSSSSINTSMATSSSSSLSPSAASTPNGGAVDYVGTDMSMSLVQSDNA
Procedure, shortened: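 L. cuprina EcR_DEF/USP_DEF LBD heterodimer, baculovirus co-expressed and IMAC-purified, used at 1.14 mg/mL. Fluorescence polarisation competition against 36 nM fluorescein–inokosterone A conjugate, with 0.5 mg/mL BSA and 3% v/v DMSO in 50 mM sodium phosphate/100 mM NaCl, pH 7.4. Test range 3 nM–3 mM final. Overnight at 4 °C, then 3 h re-equilibration at room temperature, mP read. Triplicate on one plate; IC50 from mean.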

[1] = Binding affinity to Bovicola ovis recombinant ecdysone receptor ligand binding domain after 3 hrs by fluorescence polarization assay
Procedure, shortened: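 B. ovis EcR_DEF/USP_DEF LBD heterodimer, co-expressed from baculovirus and purified by IMAC (2.51 mg/mL final). Competes with 36 nM fluorescein–inokosterone A conjugate in 50 mM sodium phosphate, 100 mM NaCl, pH 7.4 with 0.5 mg/mL BSA and 3% v/v DMSO. Compound range 3 nM–3 mM final. Incubated overnight at 4 °C, then 3 h at room temperature before polarisation (mP) read. Triplicate; IC50 from mean.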

[2] = Toxicity in Bovicola ovis assessed as mortality after 9 days; details: 216 h

Structure (SMILES)	IC50 (Ecdysone receptor) [µM]	IC50 [1] [µM]	LC50 [2] [µg/mL]
C=C1C(CC)=C(C#N)C(=O)N1c1cc(Cl)ccc1C(C)(C)C	11	15	190 (≈ 604 µM)
C=C1C(CCC)=C(C#N)C(=O)N1c1cc(Cl)ccc1Cl	–	8.5	66 (≈ 215 µM)
C=C1C(C)=C(C#N)C(=O)N1N1CCCCC1	–	125	244 (≈ 1120 µM)
C=C1C(C)=C(C#N)C(=O)N1c1ccc(Cl)c(Cl)c1	–	15	167 (≈ 598 µM)
C=C1C(CC(C)C)=C(C#N)C(=O)N1c1cc(Cl)cc(Cl)c1	–	5.5	119 (≈ 370 µM)
C=C1C(CC(C)C)=C(C#N)C(=O)N1c1cc(C(F)(F)F)cc(C(F)(F)F)c1	–	6.3	26 (≈ 67 µM)
C=C1C(c2ccccc2)=C(C#N)C(=O)N1C1CCCCC1	12.5	7.5	130 (≈ 467 µM)
C=C1C(C)=C(C(=O)Nc2cccc(Cl)c2)C(=O)N1c1cccc(Cl)c1	250	12.5	–
C=C1C(C(C)C)=C(C#N)C(=O)N1c1c(C)cccc1C(C)C	47	27.5	–
C=C1C(CCCC)=C(C#N)C(=O)N1c1cccc(Cl)c1C	8.3	4.3	175 (≈ 582 µM)
C=C1C(CCCC)=C(C#N)C(=O)N1c1c(C)cccc1Cl	56	6	–
CC(C)(O)CC[C@@H](O)[C@](C)(O)[C@H]1CC[C@@]2(O)C3=CC(=O)[C@@H]4C[C@@H](O)[C@@H](O)C[C@]4(C)[C@H]3CC[C@]12C [20-HYDROXYECDYSONE]	5.5	24	–
CC(C)CC[C@@H](O)[C@](C)(O)[C@H]1CC[C@@]2(O)C3=CC(=O)[C@@H]4C[C@@H](O)[C@@H](O)C[C@]4(C)[C@H]3CC[C@]12C [PONASTERONE A]	0.9	1.1	–

Now from value to molecule, other results behind:

IC50 (Ecdysone receptor) [µM]	IC50 [1] [µM]	Structure (SMILES)	LC50 [2] [µg/mL]
5.5	2.7	C=C1C(CC(C)C)=C(C#N)C(=O)N1c1cc(Cl)c(Cl)cc1Cl	–
175	30	C=C1C(CC(C)C)=C(C#N)C(=O)N1c1c(C)cc(C)cc1C	–
55	43	C=C1C(c2ccccc2)=C(C#N)C(=O)N1c1c(C)cccc1C(C)C	–
17.5	12.5	C=C1C(C)=C(C(=O)c2ccccc2)C(=O)N1c1cccc(C(F)(F)F)c1	–
42	6.5	C=C1C(C(C)C)=C(C#N)C(=O)N1c1ccc(Cl)cc1C(C)(C)C	–
480	62.5	C=C1C(C(C)C)=C(C#N)C(=O)N1c1c(C)cc(Cl)cc1Cl	–
12.5	6	C=C1C(CCCC)=C(C#N)C(=O)N1c1cc(Cl)ccc1C	–
5.5	4	C=C1C(CCCC)=C(C#N)C(=O)N1c1cc(Cl)ccc1C(C)(C)C	–
33	46	C=C1C(CCCC)=C(C#N)C(=O)N1c1c(C)cccc1CC	–
